NPY Y1 blocker = NPY-Y1 receptor antagonists, primary screen, cell-based; HEK293-CNG Y1 cells, membrane potential fluorescence; NPY at EC95, then isoproterenol; inhibition, % at 3.6 µM; Neuropeptide Y receptor type 1 (Homo sapiens), P25929; AID 1040, 2008; 200,000 compounds, 1% hits;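 active = inhibition above the campaign mean inhibition of all tested compounds plus 3 SD, cut at about 20% in these data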;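 note: 0% = DMSO wells given NPY plus isoproterenol and 100% = isoproterenol alone without NPY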
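Material: HEK293 cells with Y1 receptor plus CNG channel; times: compound incubation 1 h at room temperature, readout 45 min post-stimulation; signal: fluorescence, membrane potential probe; read-out basis: fluorescence ratio normalized to % inhibition between controls; benchmarks: full-block control isoproterenol-only wells, zero-block control NPY plus isoproterenol wells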
S1P4 agonist = S1P4 receptor agonists, primary screen, cell-based | Sphingosine 1-phosphate receptor 4 (Homo sapiens), O95977 | S1P4-expressing cell line, agonist reporter assay | activation, % at 4.98 µM | 220,000 compounds, 0.35% hits | AID 1509, 2009; in the data active = activation above about 11%;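 note: 0% = DMSO vehicle and 100% = reference agonist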
Target sequence (O95977 whole entry, looked up): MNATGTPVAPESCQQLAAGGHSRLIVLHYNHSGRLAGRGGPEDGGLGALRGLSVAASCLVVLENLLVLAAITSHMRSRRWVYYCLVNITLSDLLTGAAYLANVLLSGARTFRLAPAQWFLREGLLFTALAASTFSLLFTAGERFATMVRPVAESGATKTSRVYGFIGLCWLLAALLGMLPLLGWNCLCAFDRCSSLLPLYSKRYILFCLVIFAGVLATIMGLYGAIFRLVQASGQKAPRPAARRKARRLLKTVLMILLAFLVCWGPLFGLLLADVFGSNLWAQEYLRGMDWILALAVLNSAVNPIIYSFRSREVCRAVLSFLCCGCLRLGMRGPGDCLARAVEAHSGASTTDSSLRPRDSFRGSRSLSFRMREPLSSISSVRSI
NPY-Y2 antag = NPY-Y2 receptor antagonists, primary screen, cell-based | inhibition, % at 2.7 µM | AID 793, 2007 | Neuropeptide Y receptor type 2 (Homo sapiens), P49146 | 140,000 compounds, 0.99% hits | NPY-Y2 expressing cells, antagonist mode; in the data active = inhibition above about 17%;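 note: 0% = vehicle with agonist challenge and 100% = reference antagonist with challenge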
S1P4 antag = S1P4 receptor antagonists, primary screen, cell-based. 220,000 compounds, 0.26% hits. inhibition, % at 4.98 µM. AID 1510, 2009. S1P4-expressing cells, antagonist mode, reporter read-out; in the data active = inhibition above about 29%;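 note: 0% = wells stimulated with agonist and 100% = vehicle wells without agonist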
NPY2 pot ag = NPY-Y2 potentiators or agonists, primary screen, cell-based; cells expressing NPY-Y2, potentiator/agonist read-out; activation, % at 3.6 µM; Neuropeptide Y receptor type 2 (Homo sapiens), P49146; 220,000 compounds, 0.45% hits; in the data active = activation above about 27%;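 note: cells stimulated with NPY near EC25 plus isoproterenol at EC100; 0% = vehicle plus submaximal agonist and 100% = vehicle plus saturating agonist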
NPY1 pot ag = NPY-Y1 receptor potentiators or agonists, primary screen, cell-based; Neuropeptide Y receptor type 1 (Homo sapiens), P25929; NPY-Y1 expressing cells, potentiator/agonist activation; activation, % at 3.6 µM; 220,000 compounds, 0.37% hits; AID 1304, 2008; in the data active = activation above about 33%, passing the limit was not always enough;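 note: cells stimulated with NPY at EC10 then isoproterenol at EC100; 0% = low agonist plus stimulus and 100% = saturating agonist plus stimulus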
NPY-Y2 pot conf = NPY-Y2 potentiators or agonists, confirmation, cell-based | AID 1539, 2009 | shares compounds with NPY2 pot ag | 450 compounds, 20% hits | activation, % at 3.6 µM | cell-based NPY-Y2 potentiator/agonist assay; in the data active = activation above about 33%
NPY-Y1 potentiator = NPY-Y1 potentiators or agonists, counter-screen for NPY-Y2 potentiator project, cell-based, fluorescence; 450 compounds, 20% hits; Y1 HEK293-CNG cells, membrane potential fluorescence; shares compounds with NPY2 pot ag; activation, % at 3.6 µM; in the data active = activation above about 45%;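 note: cells stimulated with submaximal NPY then isoproterenol with phosphodiesterase inhibitor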
NPY-Y1 agonist 2 = NPY-Y1 direct agonists, selectivity assay for NPY-Y2 potentiator project, cell-based, fluorescence. HEK293 Y1-CNGC, membrane potential fluorescence, agonism. shares compounds with NPY2 pot ag. 450 compounds, 37% hits. activation, % at 3.6 µM;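 active = activation above the mean of DMSO-only control wells plus 3 SD, cut at about 18% in these data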;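 note: cells stimulated with 1 µM isoproterenol plus the PDE inhibitor Ro 20-1724; 0% = isoproterenol with DMSO and no NPY and 100% = 40 nM NPY; Y1 agonists lower the membrane potential dye signal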
CNGC inhibitor = CNGC cAMP sensor activity inhibitors, counter-screen for NPY-Y2 potentiator project, cell-based, HEK293-CNG parental, membrane potential fluorescence | 450 compounds, 32% hits | isoproterenol cAMP | AID 1703, 2009 | inhibition, % at 3.6 µM | shares compounds with NPY2 pot ag;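 active = inhibition above the control-well mean plus 3 SD of those wells, cut at about 22% in these data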;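 note: 0% = DMSO with isoproterenol and 100% = DMSO without isoproterenol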
Y2 agonist ctr = NPY-Y2 direct agonists, counter-screen for NPY-Y2 potentiator project, cell-based, fluorescence | shares compounds with NPY2 pot ag | 450 compounds, 56% hits | activation, % at 3.6 µM | HEK293 Y2/CNGC cells, membrane potential fluorescence, agonist mode;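 active = activation above the mean of solvent-only control wells plus 3 SD, cut at about 10% in these data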;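 note: cells stimulated by isoproterenol with no NPY added so direct agonism is tested; 0% = DMSO with isoproterenol alone and 100% = NPY at EC100 plus isoproterenol; agonism lowers probe fluorescence through less cAMP and CNG channel opening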
Numbers without * were called inactive; / = no result shown. Hits are enriched below; roughly 2.4% of the tested compounds scored in any of these assays.

SMILES	NPY Y1 blocker	S1P4 agonist	NPY-Y2 antag	S1P4 antag	NPY2 pot ag	NPY1 pot ag	NPY-Y2 pot conf	NPY-Y1 potentiator	NPY-Y1 agonist 2	CNGC inhibitor	Y2 agonist ctr
CN(C)c1cccc2c1C(=O)c1ccccc1C2=O	-5	-1	-6	-36	33*	17	34*	42	26*	26*	29*
CCOc1ccccc1NC(=O)CCNC(=O)c1ccc(Cl)cc1	2	-1	/	-9	-3	-19	/	/	/	/	/
CC(=O)c1c(C)[nH]c(C(=O)OCc2ccccc2)c1C	-5	1	-3	-21	13	21	/	/	/	/	/
O=C(NCCCn1ccnc1)Nc1ccc(Cl)cc1	-2	2	-1	-10	103*	32	5	10	0	7	11*
COc1cc(C(=S)N2CCN(c3ccccc3Cl)CC2)cc(O)c1O	2	1	/	-1	31*	16	0	8	-1	7	23*
CC(Nc1cccc(F)c1)C(=O)Nc1ccc(S(N)(=O)=O)cc1 (centres undefined)	1	2	/	0	-1	4	/	/	/	/	/
CCc1nc(NCC2CCCO2)c(C#N)c2c1COC(C)(C)C2 (centres undefined)	5	0	2	-10	-3	-33	/	/	/	/	/
Cc1ccccc1Nc1c(-c2ccc(N3CCOCC3)cc2)nc2cnccn12	/	1	/	3	39*	45	68*	76*	52*	48*	68*
Oc1ccccc1Nc1nc(NCc2ccccc2)c2ccccc2n1	4	-1	/	9	36*	0	47*	56*	45*	48*	45*
O=C(O)c1nccnc1C(=O)Nc1ccc(Oc2c(Cl)cccc2Cl)nc1	/	-1	/	1	73*	12	-3	-2	-12	-8	0
CN(C)c1ccc(NC(=O)CSc2nc3ccccc3c(=O)n2C2CCCCC2)cc1	-10	3	-5	-6	-5	16	/	/	/	/	/
CCN1C(=O)C2(C(C#N)=C(N)Oc3n[nH]c(-c4ccc(Cl)cc4)c32)c2ccccc21 (centres undefined)	-7	-1	5	3	39*	31	44*	58*	51*	24*	36*
CCCCOc1ccc(-c2nc(=S)[nH][nH]2)cc1	4	-2	0	-21	3	19	/	/	/	/	/
Nc1ccccc1NC1CCCCC1	-3	3	/	8	36*	33	21	34	17	26*	24*
CN(CC1CCCO1)S(=O)(=O)c1ccc(C(=O)Nc2nc3cc4c(cc3s2)OCO4)cc1 (centres undefined)	0	0	1	-13	43*	13	3	-9	-23	-12	7
O=C(OCc1cncs1)c1cccs1	4	-2	/	14	-7	-1	/	/	/	/	/
CC(C)C(c1nnnn1C1CCCCC1)N1CCc2ccccc21 (centres undefined)	9	4	8	-6	59*	2	-2	-2	10	-4	7
Cc1cc(C)nc(Oc2ccc(Br)cc2)n1	/	-1	/	-4	91*	-7	0	4	-8	1	3
